Results on one compound are retold here after publication PMC5694347 (Clinical cancer research : an official journal of the …, 2015).

Marks after values point to notes of the source that are not given here.

The subject of data set [1] is patients with AML and myelodysplastic syndromes (MDS). The following applies: same dosing as schedule B (days 1, 4, 8, 11); cited from earlier work.
In data set [2] the test system is patients with relapsed and/or refractory lymphoma or MM. The experiment in a line: Phase I dose escalation: MTD and DLT determination. Type of data set: in vivo.
A further data set has as its system NRF-2. The experiment in a line: Skin punch biopsy immunohistochemistry, NRF-2. Type of data set: in vivo, human. The settings on record: 19 patients, schedule A 25–147 mg/m^2, after second dose of cycle 1. A digest of the protocol:
(§1)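 IV infusion over 1 h. 2 mm skin punch biopsies were taken at screening and 3–6 h after the cycle 1 dose on day 2 (schedule A) or day 4 (schedule B). On 5 µm sections, CC1 antigen retrieval ran 20 min. Primary antibody was applied 1 h at room temperature, then alkaline phosphatase secondary 32 min, developed with NBT/BCIP. Slides were counterstained and imaged at 20x. Signal was percent stained area of the basal epithelial region.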

A further data set relates to NQO1. The experiment in a line: Whole blood reverse-transcriptase-PCR of NRF-2-regulated genes. The class given is in vivo, human. The following applies: approximate. A digest of the protocol:
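Whole blood was collected in PAXgene tubes at screening, at baseline and during cycle 1. Schedule A: day 1 at 4 and 8 h, day 2 pre-dose, day 5. Schedule B: days 1 and 11 at 4, 8 and 23 h, pre-dose days 4 and 11, day 15. Eight genes were assayed by RT-PCR, with ΔCt against four housekeeping genes (18S, B2M, RPLP0, UBC). Percent change = (2^−(post ΔCt − baseline ΔCt) − 1) × 100. Undetermined Ct was set to 40.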

The subject of a further data set is CDT-1. The experiment in a line: Skin punch biopsy immunohistochemistry, CDT-1. Type of data set: in vivo, human. The settings on record: 3–6 hours after second dose of cycle 1. A digest of the protocol:
as §1

Data set [3] relates to pevonedistat–NEDD8 adduct. The experiment in a line: Bone marrow aspirate immunohistochemistry for pevonedistat–NEDD8 adduct. The settings on record: one patient treated at 25 mg/m^2, pre-dose and post-dose sample. The class given is in vivo, human. A digest of the protocol: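 Patients with marrow involvement received IV pevonedistat over 1 h. Marrow aspirates were taken at screening and 2–6 h after the cycle 1 dose on day 2 (schedule A) or day 4 (schedule B). Aspirates were clotted, formalin-fixed and paraffin-embedded. Adduct-specific antibody was applied 1 h at 37°C, then biotinylated goat anti-rabbit secondary 32 min at room temperature, with DAB detection. Slides were counterstained and whole-slide imaged at 20x.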

Data set [4] is described as follows: Plasma pharmacokinetics, cycle 1. The settings on record: human, in vivo.

For `NS(=O)(=O)OC[C@@H]1C[C@@H](n2ccc3c(N[C@H]4CCc5ccccc54)ncnc32)C[C@@H]1O` [pevonedistat], in data set [1], the “MTD in AML/MDS patients” value is 83 mg/m^2. The “DLTs at 261 mg/m^2” value in data set [2] (in vivo) is given as “no DLTs were observed”. Also, the “Maximum tolerated dose (MTD)” value in data set [2] (schedule A: IV days 1, 2, 8, 9 of 21-day cycles) was 110 mg/m^2. Also, in the data set with NRF-2, the “NRF-2 expression in skin, median increase vs baseline” value was determined as 39.4 fold. Besides, the “NRF-2 expression in skin, range of increase vs baseline” value with NRF-2 is given as 0–1483 fold. Moreover, the “NQO1 expression in whole blood, maximal change from baseline” value in the data set on NQO1 (doses of 25–83 mg/m^2, cycle 1 day 1) is 250% to 400%; with NQO1 (doses of 110–261 mg/m^2, cycle 1 day 1) it was 700% to 800%. Further, in the data set on CDT-1, the “CDT-1 expression level in skin biopsies vs baseline” value is on record as “increases”. Also, the “Pevonedistat–NEDD8 adduct in bone marrow aspirate” value in data set [3] was “not detected”. Further, in data set [4], the “Dose proportionality of mean Cmax and AUC0–24hr” value was “approximate dose-proportional increases”. Moreover, the Cmax was 1683 (28) ng/mL in data set [4] (110 mg/m2); 1500 ng/mL in data set [4] (110 mg/m2, Cmax); 3751 (53) ng/mL in data set [4] (196 mg/m2); 4560 ng/mL in data set [4] (196 mg/m2, Cmax). Also, the Tmax in data set [4] (110 mg/m2) is 1.08 h; in data set [4] (110 mg/m2, Tmax) it was 1.02 h; in data set [4] (196 mg/m2), 1.02 (0.9– 1.1) hr; in data set [4] (196 mg/m2, Tmax) it was 1.1 h. Also, in data set [4] (196 mg/m2), the AUC0-τ was 12,367 (13) ^c nghr/mL. In addition, in data set [4] (196 mg/m2), the “Mean plasma elimination half-life” value was 8.5 h. Besides, the clearance in data set [4] (196 mg/m2) was 472 mL/min. The half-life in data set [4] (196 mg/m2, Mean plasma elimination half-life) was ~8.5 h; in data set [4] (196 mg/m2, Plasma elimination half-life, range), 7.7 to 9.1 h; in data set [4] (196 mg/m2, t½ (terminal disposition half-life)), 8.5 h.
